From ChEMBL document CHEMBL1145087 (J Med Chem, 2003)

Experiments:
[1] = target: T1, Progesterone receptor (Homo sapiens) (UniProt P06401); assay: Percent agonistic effect towards human progesterone receptor in CV-1 cells; type: functional, cell-based
T1 sequence (whole entry): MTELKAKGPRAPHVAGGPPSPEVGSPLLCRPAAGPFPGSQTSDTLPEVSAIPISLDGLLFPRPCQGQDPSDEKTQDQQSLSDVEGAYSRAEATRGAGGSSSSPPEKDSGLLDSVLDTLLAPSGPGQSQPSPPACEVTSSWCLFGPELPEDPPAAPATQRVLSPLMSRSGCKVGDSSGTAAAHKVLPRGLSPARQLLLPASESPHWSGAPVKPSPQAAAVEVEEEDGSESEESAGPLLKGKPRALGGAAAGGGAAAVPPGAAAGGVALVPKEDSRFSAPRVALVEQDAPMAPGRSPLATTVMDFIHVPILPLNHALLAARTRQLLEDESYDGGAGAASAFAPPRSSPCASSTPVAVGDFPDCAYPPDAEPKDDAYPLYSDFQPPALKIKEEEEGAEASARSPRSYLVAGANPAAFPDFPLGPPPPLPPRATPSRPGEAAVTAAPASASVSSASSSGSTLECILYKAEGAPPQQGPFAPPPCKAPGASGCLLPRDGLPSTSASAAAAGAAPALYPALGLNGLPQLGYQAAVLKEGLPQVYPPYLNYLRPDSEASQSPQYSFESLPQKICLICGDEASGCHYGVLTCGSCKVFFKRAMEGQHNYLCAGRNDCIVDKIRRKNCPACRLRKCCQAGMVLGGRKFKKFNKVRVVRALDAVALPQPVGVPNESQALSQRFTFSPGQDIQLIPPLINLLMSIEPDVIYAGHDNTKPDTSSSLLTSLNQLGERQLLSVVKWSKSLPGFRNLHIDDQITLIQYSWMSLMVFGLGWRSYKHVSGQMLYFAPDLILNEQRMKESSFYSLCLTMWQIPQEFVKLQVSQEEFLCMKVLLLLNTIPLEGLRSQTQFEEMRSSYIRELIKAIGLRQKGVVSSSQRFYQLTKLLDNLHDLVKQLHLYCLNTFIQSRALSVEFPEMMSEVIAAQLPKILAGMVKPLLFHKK

Progesterone receptor [2] = target: T2, Progesterone receptor (Homo sapiens, UniProt P06401); assay: Binding affinity towards human progesterone receptor A isoform using progesterone as radioligand
T2 sequence (P06401 whole entry): T1 sequence (whole entry)

Progesterone receptor [3] = target: T2, Progesterone receptor; assay: Agonistic activity against human progesterone receptor in T47D breast cancer cells; type: functional, cell-based
[4] = target: T1, Progesterone receptor (Homo sapiens); assay: Percent agonistic effect towards human progesterone receptor in T47D breast cancer cells; type: functional, cell-based
Glucocorticoid receptor [5] = target: T3, Glucocorticoid receptor (Homo sapiens, UniProt P04150); assay: Inhibition of Dexamethasone binding to human glucocorticoid receptor expressed in baculovirus […] cells
T3 sequence (P04150 whole entry): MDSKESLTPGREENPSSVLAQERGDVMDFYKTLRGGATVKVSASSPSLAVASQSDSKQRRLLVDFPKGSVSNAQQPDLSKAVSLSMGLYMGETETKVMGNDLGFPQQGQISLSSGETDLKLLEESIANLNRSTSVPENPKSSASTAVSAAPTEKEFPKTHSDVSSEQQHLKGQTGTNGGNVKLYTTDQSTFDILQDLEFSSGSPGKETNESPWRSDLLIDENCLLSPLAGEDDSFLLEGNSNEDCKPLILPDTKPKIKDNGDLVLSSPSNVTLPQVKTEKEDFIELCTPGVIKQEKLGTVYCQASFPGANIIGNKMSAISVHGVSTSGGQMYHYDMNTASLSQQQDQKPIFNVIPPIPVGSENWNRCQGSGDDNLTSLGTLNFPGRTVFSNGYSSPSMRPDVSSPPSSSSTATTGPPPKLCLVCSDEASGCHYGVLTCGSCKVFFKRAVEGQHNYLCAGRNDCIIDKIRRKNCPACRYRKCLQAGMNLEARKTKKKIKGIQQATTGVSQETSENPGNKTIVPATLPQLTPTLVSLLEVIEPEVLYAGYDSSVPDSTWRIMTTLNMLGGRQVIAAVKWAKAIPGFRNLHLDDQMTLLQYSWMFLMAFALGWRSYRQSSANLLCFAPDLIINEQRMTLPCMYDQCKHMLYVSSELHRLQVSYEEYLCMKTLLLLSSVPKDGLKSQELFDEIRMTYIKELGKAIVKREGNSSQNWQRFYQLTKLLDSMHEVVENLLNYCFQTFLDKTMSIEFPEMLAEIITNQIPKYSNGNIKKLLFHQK

Progesterone receptor [6] = target: T2, Progesterone receptor; assay: Agonistic activity against human progesterone receptor in CV-1 cells; type: functional, cell-based
Homo sapiens [7] = organism: Homo sapiens; assay: Relative potency for human androgen and progesterone receptors
Homo sapiens [8] = organism: Homo sapiens; assay: Relative potency for human estrogen and progesterone receptors
Homo sapiens [9] = organism: Homo sapiens; assay: Relative potency for human glucocorticoid and progesterone receptors
Homo sapiens [10] = organism: Homo sapiens; assay: Relative potency for human mineralocorticoid and progesterone receptors
Glucocorticoid receptor [11] = target: T3, Glucocorticoid receptor
Androgen receptor [12] = target: T4, Androgen receptor (Homo sapiens, UniProt P10275); assay: biochemical
T4 sequence (P10275 whole entry): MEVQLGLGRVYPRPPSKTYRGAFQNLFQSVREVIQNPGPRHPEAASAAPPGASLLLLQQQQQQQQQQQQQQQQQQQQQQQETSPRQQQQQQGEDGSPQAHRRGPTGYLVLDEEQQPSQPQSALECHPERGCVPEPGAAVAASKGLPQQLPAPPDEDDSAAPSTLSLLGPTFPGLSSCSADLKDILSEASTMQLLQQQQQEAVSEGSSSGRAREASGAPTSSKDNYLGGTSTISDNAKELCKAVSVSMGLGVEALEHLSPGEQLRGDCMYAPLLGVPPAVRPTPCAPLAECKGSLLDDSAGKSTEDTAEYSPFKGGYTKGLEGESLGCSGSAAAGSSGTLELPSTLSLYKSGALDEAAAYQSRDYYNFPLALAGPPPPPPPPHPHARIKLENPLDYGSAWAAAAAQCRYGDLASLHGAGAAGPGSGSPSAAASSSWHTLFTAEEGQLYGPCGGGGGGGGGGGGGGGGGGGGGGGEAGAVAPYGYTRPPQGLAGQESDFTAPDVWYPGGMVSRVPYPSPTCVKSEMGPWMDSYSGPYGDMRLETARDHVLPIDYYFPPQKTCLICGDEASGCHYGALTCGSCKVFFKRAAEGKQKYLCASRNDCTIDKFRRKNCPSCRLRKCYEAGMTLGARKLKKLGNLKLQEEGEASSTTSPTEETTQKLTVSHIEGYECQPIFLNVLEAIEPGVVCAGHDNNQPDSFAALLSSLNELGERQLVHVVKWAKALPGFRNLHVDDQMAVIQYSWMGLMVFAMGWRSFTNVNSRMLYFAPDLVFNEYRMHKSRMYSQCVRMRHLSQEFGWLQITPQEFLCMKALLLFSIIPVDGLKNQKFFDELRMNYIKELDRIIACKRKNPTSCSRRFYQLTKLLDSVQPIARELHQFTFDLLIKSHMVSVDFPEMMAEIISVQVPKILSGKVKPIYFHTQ

Androgen receptor [13] = target: T4, Androgen receptor
Estrogen receptor [14] = target: T5, Estrogen receptor (Homo sapiens, UniProt Q92731+P03372); assay: Antagonistic efficacy against human estrogen receptor; type: functional
In short: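 Cotransfection LUC reporter assay for hER. Antagonist efficacy is the % maximal inhibition of a standard agonist (estradiol is the reference agonist for hER) applied at its EC50.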

Estrogen receptor [15] = target: T5, Estrogen receptor

Efficacy [1] [%]	Ki (Progesterone receptor [2]) [nM]	EC50 (Progesterone receptor [3]) [nM]	Efficacy [4] [%]	Ki (Glucocorticoid receptor [5]) [nM]	EC50 (Progesterone receptor [6]) [nM]	Ratio (Homo sapiens [7])	Ratio (Homo sapiens [8])	Ratio (Homo sapiens [9])	Ratio (Homo sapiens [10])	IC50 (Glucocorticoid receptor [11]) [nM]	Ki (Androgen receptor [12]) [nM]	IC50 (Androgen receptor [13]) [nM]	SMILES	Efficacy (Estrogen receptor [14]) [%]	IC50 (Estrogen receptor [15]) [nM]
146	22.4	–	–	–	–	–	–	–	–	–	–	–	CC1=CC(C)(C)Nc2ccc3c(c21)/C(=C/c1ccccc1Cl)Oc1ccc(F)cc1-3	–	–
132	0.59	41	53	386	6.2	> 1000	> 1000	139	> 1000	860	> 1000	–	CSc1ccccc1/C=C1\Oc2ccc(F)cc2-c2ccc3c(c21)C(C)=CC(C)(C)N3	–	–
178	0.55	19	49	236	3.6	228	> 1000	181	> 1000	650	> 1000	820	CC1=CC(C)(C)Nc2ccc3c(c21)/C(=C/c1ccccc1C)Oc1ccc(F)cc1-3	–	–
107	2.6	48	72	–	11	–	–	–	–	–	–	–	CC1=CC(C)(C)Nc2ccc3c(c21)/C(=C/c1ccccc1C=O)Oc1ccc(F)cc1-3	–	–
156	1.9	54	43	–	4	–	–	–	–	–	–	–	CC1=CC(C)(C)Nc2ccc3c(c21)/C(=C/c1ccccc1C(C)C)Oc1ccc(F)cc1-3	–	–
123	1.6	59	46	–	4.5	–	–	–	–	–	–	–	CCCc1ccccc1/C=C1\Oc2ccc(F)cc2-c2ccc3c(c21)C(C)=CC(C)(C)N3	–	–

The next lines start with the compound.

SMILES	Efficacy [1] [%]	Ki (Progesterone receptor [2]) [nM]	EC50 (Progesterone receptor [3]) [nM]	Efficacy [4] [%]	Ki (Glucocorticoid receptor [5]) [nM]	EC50 (Progesterone receptor [6]) [nM]	Ratio (Homo sapiens [7])	Ratio (Homo sapiens [8])	Ratio (Homo sapiens [9])	Ratio (Homo sapiens [10])	IC50 (Glucocorticoid receptor [11]) [nM]	Ki (Androgen receptor [12]) [nM]	IC50 (Androgen receptor [13]) [nM]	Efficacy (Estrogen receptor [14]) [%]	IC50 (Estrogen receptor [15]) [nM]
CC1=CC(C)(C)Nc2ccc3c(c21)/C(=C/c1ccccc1C)Oc1ccccc1-3	–	–	28	45	–	–	–	–	–	–	–	–	–	–	–
CC1=CC(C)(C)Nc2ccc3c(c21)/C(=C/c1ccncc1)Oc1ccc(F)cc1-3	105	1.5	4.9	49	–	5.8	–	–	–	–	–	–	–	–	–
COc1ccccc1/C=C1\Oc2ccc(F)cc2-c2ccc3c(c21)C(C)=CC(C)(C)N3	154	3.8	8	40	277	–	> 1000	> 1000	97	> 1000	90	439	–	34	1885
CC1=CC(C)(C)Nc2ccc3c(c21)/C(=C/c1ccccc1)Oc1ccc(F)cc1-3	176	0.62	28	55	207	–	121	> 1000	387	> 1000	2050	> 1000	640	–	–
